Source: ChEMBL document CHEMBL2074309, “The drug transporter P-glycoprotein limits oral absorption and brain entry of HIV-1 protease inhibitors” (J Clin Invest, 1998)

What was measured:
[1] = molecular target: T1, ATP-dependent translocase ABCB1 (Homo sapiens, UniProt P08183); assay: TP_TRANSPORTER: transepithelial transport (basal to apical) in MDR1-expressing LLC-PK1 cells; assay type: functional, cell-based; conditions: pig
Procedure, shortened: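 L-MDR1 cells (LLC-PK1 expressing MDR1) plated at 4×10^5 cells/12-mm well on 3.0 µm polycarbonate Transwell filters, used day 4; resistance ≥200 Ω after blank correction. Serum-free Optimem; [14C]-drug 5 µM added to basal compartment, apical radioactivity sampled at 1, 2, 3, 4 h by scintillation, given as % of total added; parental LLC-PK1 run alongside; mean ± SE, ≥3 experiments.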

[2] = molecular target: ATP-dependent translocase ABCB1 (Mus musculus, UniProt P21447); assay: TP_TRANSPORTER: increase in brain concentration in mdr1a(-/-) mouse; assay type: functional, organism-based; conditions: in vivo
Procedure, shortened: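 Male mdr1a(-/-) (FVB/TacBR-[KO]mdr1aN7) and matched mdr1a(+/+) FVB/NTacBR mice, 6–12 wk, three per group. [14C]-drug (indinavir 1.5 mg/kg, nelfinavir 3 mg/kg, saquinavir 2 mg/kg) in ethanol/0.9% saline, given i.v. into tail vein over 10 min. At 4 h, isoflurane anesthesia, orbital exsanguination, brain homogenized in 4% BSA. Total radioactivity by scintillation; value is (-/-)/(+/+) ratio of brain levels.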

[3] = molecular target: T1, ATP-dependent translocase ABCB1; assay: TP_TRANSPORTER: inhibition of Saquinavir transepithelial transport (basal to apical) (Saquinavir: 5 uM, PSC-833: 1 uM) in Caco-2 cells; assay type: functional, cell-based; conditions: caco-2, 1 µM
Procedure, shortened: (§1)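 Caco-2 monolayers on 0.4 µm polycarbonate Transwell filters, plated at 10^5 cells/12-mm well, used on day 4; wells with resistance ≥200 Ω (blank-corrected) used. […] Radioactivity reaching apical side sampled at 1, 2, 3, 4 h, expressed as % of added; mean ± SE, ≥3 experiments.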

[4] = molecular target: T1, ATP-dependent translocase ABCB1; assay: TP_TRANSPORTER: inhibition of Nelfinavir transepithelial transport (basal to apical) (Nrlfinavir: 5 uM, PSC-833: 1 uM) in Caco-2 cells; assay type: functional, cell-based; conditions: caco-2, 1 µM; procedure, shortened: as §1
[5] = molecular target: T1, ATP-dependent translocase ABCB1; assay: TP_TRANSPORTER: inhibition of Indinavir transepithelial transport (basal to apical) (Indinavir: 5 uM, PSC-833: 1 uM) in Caco-2 cells; assay type: functional, cell-based; conditions: caco-2, 1 µM; procedure, shortened: as §1

T1 sequence (P08183 whole entry): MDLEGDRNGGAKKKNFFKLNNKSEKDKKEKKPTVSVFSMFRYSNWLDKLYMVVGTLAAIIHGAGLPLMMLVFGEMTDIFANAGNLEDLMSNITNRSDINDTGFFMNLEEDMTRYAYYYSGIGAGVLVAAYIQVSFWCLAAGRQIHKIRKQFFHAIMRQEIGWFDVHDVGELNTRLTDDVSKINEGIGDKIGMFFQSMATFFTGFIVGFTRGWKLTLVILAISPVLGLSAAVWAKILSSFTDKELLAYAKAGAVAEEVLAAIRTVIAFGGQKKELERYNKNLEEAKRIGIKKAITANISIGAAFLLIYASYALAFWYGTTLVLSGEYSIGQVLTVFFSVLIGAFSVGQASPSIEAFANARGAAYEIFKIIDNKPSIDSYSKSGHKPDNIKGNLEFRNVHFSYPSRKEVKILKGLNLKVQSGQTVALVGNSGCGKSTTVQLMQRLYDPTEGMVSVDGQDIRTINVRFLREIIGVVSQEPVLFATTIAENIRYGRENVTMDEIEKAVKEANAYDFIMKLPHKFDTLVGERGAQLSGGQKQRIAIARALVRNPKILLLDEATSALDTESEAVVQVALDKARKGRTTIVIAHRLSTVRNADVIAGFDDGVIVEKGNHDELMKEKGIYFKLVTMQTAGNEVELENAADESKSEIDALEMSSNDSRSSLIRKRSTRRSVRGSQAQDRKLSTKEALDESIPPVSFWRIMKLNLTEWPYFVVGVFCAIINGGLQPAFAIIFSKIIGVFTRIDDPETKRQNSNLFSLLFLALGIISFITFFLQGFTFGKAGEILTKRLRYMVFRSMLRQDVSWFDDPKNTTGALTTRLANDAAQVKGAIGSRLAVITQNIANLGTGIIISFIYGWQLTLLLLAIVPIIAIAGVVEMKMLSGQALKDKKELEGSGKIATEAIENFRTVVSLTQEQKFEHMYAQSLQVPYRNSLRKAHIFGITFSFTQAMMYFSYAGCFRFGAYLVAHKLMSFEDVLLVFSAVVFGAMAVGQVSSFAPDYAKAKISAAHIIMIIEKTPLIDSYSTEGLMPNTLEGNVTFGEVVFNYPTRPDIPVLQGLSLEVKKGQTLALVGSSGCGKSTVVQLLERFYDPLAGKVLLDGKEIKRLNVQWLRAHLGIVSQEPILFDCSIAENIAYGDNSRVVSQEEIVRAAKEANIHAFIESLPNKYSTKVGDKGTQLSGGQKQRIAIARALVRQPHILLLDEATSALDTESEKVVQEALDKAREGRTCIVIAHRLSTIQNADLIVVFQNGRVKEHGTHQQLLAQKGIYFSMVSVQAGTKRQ
Chain of ATP-dependent translocase ABCB1 (Mus musculus, UniProt P21447) (P21447 whole entry): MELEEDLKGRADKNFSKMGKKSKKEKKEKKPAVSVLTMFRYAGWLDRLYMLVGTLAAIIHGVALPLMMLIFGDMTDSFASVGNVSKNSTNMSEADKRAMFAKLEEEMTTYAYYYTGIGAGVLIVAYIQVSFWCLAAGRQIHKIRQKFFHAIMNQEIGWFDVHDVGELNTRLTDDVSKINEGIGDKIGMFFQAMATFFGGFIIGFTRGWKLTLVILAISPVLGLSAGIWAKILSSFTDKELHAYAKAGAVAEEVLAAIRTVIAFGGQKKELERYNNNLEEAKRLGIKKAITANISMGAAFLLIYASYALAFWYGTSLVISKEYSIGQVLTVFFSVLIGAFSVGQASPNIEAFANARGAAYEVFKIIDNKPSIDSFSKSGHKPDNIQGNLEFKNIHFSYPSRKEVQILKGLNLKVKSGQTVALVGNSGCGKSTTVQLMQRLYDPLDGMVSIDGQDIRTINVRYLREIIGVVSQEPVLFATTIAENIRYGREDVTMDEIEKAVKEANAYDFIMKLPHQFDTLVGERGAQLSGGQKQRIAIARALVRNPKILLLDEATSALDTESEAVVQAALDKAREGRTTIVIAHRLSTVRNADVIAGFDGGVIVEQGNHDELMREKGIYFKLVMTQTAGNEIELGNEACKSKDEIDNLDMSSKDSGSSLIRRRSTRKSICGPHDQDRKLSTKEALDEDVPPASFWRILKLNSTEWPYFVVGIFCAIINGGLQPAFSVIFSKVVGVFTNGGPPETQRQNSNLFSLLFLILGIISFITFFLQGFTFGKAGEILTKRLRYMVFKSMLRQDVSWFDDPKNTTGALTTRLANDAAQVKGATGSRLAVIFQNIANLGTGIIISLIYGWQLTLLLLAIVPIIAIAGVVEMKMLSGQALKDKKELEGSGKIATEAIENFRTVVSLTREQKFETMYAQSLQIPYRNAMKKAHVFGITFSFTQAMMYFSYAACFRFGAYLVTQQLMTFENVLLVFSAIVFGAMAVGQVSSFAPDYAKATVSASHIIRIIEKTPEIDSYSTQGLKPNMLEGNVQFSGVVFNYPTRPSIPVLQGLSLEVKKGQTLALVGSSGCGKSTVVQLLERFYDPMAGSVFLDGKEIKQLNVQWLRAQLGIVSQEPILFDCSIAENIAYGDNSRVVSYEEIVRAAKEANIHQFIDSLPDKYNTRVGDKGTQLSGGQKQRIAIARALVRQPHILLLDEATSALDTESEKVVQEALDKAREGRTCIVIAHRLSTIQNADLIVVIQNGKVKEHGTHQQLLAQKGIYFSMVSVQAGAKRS

Row | Activity [1] | Activity [2] | Activity [3] | Activity [4] | Activity [5] | Compound
1 | substrate [+] | substrate [+] |  |  |  | Cc1c(O)cccc1C(=O)N[C@@H](CSc1ccccc1)[C@H](O)CN1C[C@H]2CCCC[C@H]2C[C@H]1C(=O)NC(C)(C)C
2 | substrate [+] | substrate [+] |  |  |  | CC(C)(C)NC(=O)[C@@H]1CN(Cc2cccnc2)CCN1C[C@@H](O)C[C@@H](Cc1ccccc1)C(=O)N[C@H]1c2ccccc2C[C@H]1O.O
3 |  | substrate [+] |  |  |  | CC(C)(C)NC(=O)[C@@H]1C[C@@H]2CCCC[C@@H]2CN1C[C@@H](O)[C@H](Cc1ccccc1)NC(=O)[C@H](CC(N)=O)NC(=O)c1ccc2ccccc2n1
4 |  |  | inhibitor [+] | inhibitor [+] | inhibitor [+] | C/C=C/C[C@@H](C)C(=O)[C@H]1C(=O)N[C@@H](C(C)C)C(=O)N(C)CC(=O)N(C)[C@@H](CC(C)C)C(=O)N[C@@H](C(C)C)C(=O)N(C)[C@@H](CC(C)C)C(=O)N[C@@H](C)C(=O)N[C@H](C)C(=O)N(C)[C@@H](CC(C)C)C(=O)N(C)[C@@H](CC(C)C)C(=O)N(C)[C@@H](C(C)C)C(=O)N1C [VALSPODAR]
